Results: ChEMBL document CHEMBL2093137, “WHO-TDR NTD Screening”
In brackets after ≈: the same amount, converted by molar mass.

Key:
[1] = WHO-TDR: Cytotoxicity; format: toxicity, cell-based; settings: human, MRC5 cells
[2] = test system: Plasmodium falciparum K1; assay: WHO-TDR: Malaria; format: functional, organism-based, Homo sapiens; settings: Erythrocyte
Summary of the method: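 A diverse library of 10,000 compounds from Life Chemicals, filtered for drug-likeness and reactive groups, was screened against the intra-erythrocytic Plasmodium falciparum K1 strain in human red blood cells. Previously published standard procedures were followed, with a reference drug as positive control. Antiplasmodial potency is given as IC50.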

[3] = test system: Trypanosoma cruzi; assay: WHO-TDR: Chagas disease; format: functional, organism-based, Homo sapiens; settings: MRC5
Summary of the method: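 Following previously published standard procedures, with a reference drug as positive control, a whole-organism assay was run on Trypanosoma cruzi Tulahuen CL2 beta-galactosidase strain amastigotes inside MRC-5SV2 human lung fibroblast host cells. The 10,000 compounds tested formed a diverse Life Chemicals library filtered for drug-likeness and reactive groups. Results are expressed as IC50 for antiparasitic potency.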

[4] = test system: Trypanosoma brucei brucei; assay: WHO-TDR: Human African Trypanosomiasis (HAT); format: functional, organism-based; settings: Squib-427
Summary of the method: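 A diverse library of 10,000 compounds from Life Chemicals, filtered for drug-likeness and reactive groups, was screened against bloodstream forms of Trypanosoma brucei Squib 427 strain in a whole-organism assay. Previously published standard procedures were followed, with reference drugs serving as positive controls. Antiparasitic potency is given as IC50.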

[5] = test system: Leishmania infantum; assay: WHO-TDR: Leishmaniasis; format: functional, organism-based, Mus musculus; settings: Macrophage
Summary of the method: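 A diverse library of 10,000 compounds from Life Chemicals, filtered for drug-likeness and reactive groups, was screened against whole organisms. The targets were intracellular amastigotes of Leishmania infantum MHOM/MA(BE)/67 growing in murine peritoneal macrophages. Previously published standard procedures were followed, with a reference drug as positive control. Antiparasitic potency is given as IC50.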

[6] = test system: Schistosoma mansoni; assay: WHO-TDR: Schistosomiasis; format: functional; design: concentration or dose not given beside the values
Summary of the method: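 Whole-organism screen of a 10,000-compound diverse library from Life Chemicals, filtered for drug-likeness and reactive groups, against larval and/or adult worms of Schistosoma mansoni Puerto Rican strain. The assay followed previously published standard procedures, with a reference drug as positive control. Activity is reported as percent inhibition and as IC50.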

[7] = test system: Onchocerca ochengi; assay: WHO-TDR: Onchocerciasis; format: functional; design: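 at 12.5 µM on microfilariae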
Summary of the method: (§1)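 Whole-organism screen of a 10,000-compound diverse library from Life Chemicals, filtered for drug-likeness and reactive groups, against microfilariae of Onchocerca ochengi or Onchocerca lienalis, used as animal-pathogen stand-ins for the human parasite. The assay followed previously published standard procedures, with reference drugs as positive controls. Activity is reported as percent inhibition and as IC50.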

[8] = test system: Brugia malayi; assay: WHO-TDR: Lymphatic Filariasis; format: functional; design: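 tested at 10 µM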
Summary of the method: as §1, with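 “Brugia malayi microfilariae.” for “microfilariae of Onchocerca ochengi or Onchocerca lienalis, used as animal-pathogen stand-ins for the human parasite.”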

Structure (SMILES) | IC50 [2] [µg/mL] | IC50 [4] [µg/mL] | IC50 [5] [µg/mL] | IC50 [1] [µg/mL] | IC50 [3] [µg/mL] | % Inhibition [6] [%] | % Inhibition [7] [%] | % Inhibition [8] [%]
O=C(COc1ccc(Cl)cc1)NCCCn1nc(-c2ccc(F)cc2)ccc1=O | > 12.5 | > 12.5 | > 12.5 | > 12.5 | > 12.5 | 16.7 | 100 | 0
CCn1ccc(C(=O)Nc2ccc(C)cc2C(=O)c2ccccc2)n1 | > 10 | > 10 | > 10 | > 10 | > 10 | 0 | 100 | 0
CCn1nc(C(=O)Nc2nnc(CCSc3ccccc3)o2)cc1C | > 10.7 | > 10.7 | > 10.7 | > 10.7 | > 10.7 | 0 | 100 | 0
CS(=O)(=O)N1CCCCC1C(=O)Nc1nc(-c2nc3ccccc3s2)cs1 (stereo not given) | > 12.7 | > 12.7 | > 12.7 | > 12.7 | > 12.7 | 0 | 100 | 0
CS(=O)(=O)N1CCCCC1C(=O)Nc1nc2c(Cl)c(Cl)ccc2s1 (stereo not given) | > 12.2 | > 12.2 | > 12.2 | > 12.2 | > 12.2 | 0 | 100 | 0
CCc1cccc2sc(NC(=O)C3CCCCN3S(C)(=O)=O)nc12 (stereo not given) | > 11 | 3.09 (≈ 8.4 µM) | > 11 | > 11 | 3.8 (≈ 10.3 µM) | 0 | 100 | 0
CS(=O)(=O)N1CCCC1C(=O)Nc1nc(-c2ccc(Cl)s2)cs1 (stereo not given) | 3.6 (≈ 9.18 µM) | > 11.8 | > 11.8 | > 11.8 | > 11.8 | 0 | 100 | 0
Cc1ccc(-c2ccc(=O)n(CCCNS(=O)(=O)c3ccc(Cl)s3)n2)cc1 | > 12.7 | > 12.7 | > 12.7 | 5.29 (≈ 12.5 µM) | > 12.7 | 0 | 100 | 0
O=c1ccc(-c2ccc(F)cc2)nn1CCCNS(=O)(=O)c1cc(F)ccc1F | > 12.7 | 4.24 (≈ 10 µM) | > 12.7 | 3.28 (≈ 7.74 µM) | > 12.7 | 0 | 100 | 0
COc1cc(C)ccc1S(=O)(=O)NCCCn1nc(-c2ccc(F)cc2)ccc1=O | > 12.9 | > 12.9 | > 12.9 | 10 (≈ 23.2 µM) | > 12.9 | 0 | 100 | 0
O=C(CSc1ccc(NC(=O)c2ccco2)nn1)Nc1ccccc1C(F)(F)F | > 12.7 | > 12.7 | > 12.7 | > 12.7 | > 12.7 | 0 | 100 | 0
CCCc1nnc(NC(=O)CSc2ccc(NC(=O)c3cccs3)nn2)s1 | > 12.6 | > 12.6 | 0.408 (≈ 0.97 µM) | > 12.6 | > 12.6 | 0 | 0 | 0
O=C(c1ccc2c(c1)OCO2)C1C(=O)N(c2ccccc2)N=C1c1ccccc1 (stereo not given) | > 11.5 | 3.32 (≈ 8.63 µM) | > 11.5 | 6.6 (≈ 17.2 µM) | > 11.5 | 0 | 100 | 0
O=C(c1ccc(Br)o1)C1C(=O)N(c2ccccc2)N=C1c1ccccc1 (stereo not given) | > 12.3 | 4.44 (≈ 10.8 µM) | > 12.3 | > 12.3 | 5.34 (≈ 13.1 µM) | 0 | 100 | 0

Second part, led by results:

IC50 [2] [µg/mL] | IC50 [4] [µg/mL] | IC50 [5] [µg/mL] | Structure (SMILES) | IC50 [1] [µg/mL] | IC50 [3] [µg/mL] | % Inhibition [6] [%] | % Inhibition [7] [%] | % Inhibition [8] [%]
> 10.5 | > 10.5 | > 10.5 | CCn1nc(C(=O)Nc2nnc(-c3ccc4c(c3)CCCC4)o2)cc1C | > 10.5 | > 10.5 | 16.7 | 100 | 0
> 12.2 | 3.12 (≈ 7.67 µM) | > 12.2 | CC(=O)c1sc(NC(=O)C2CCCCN2S(C)(=O)=O)nc1-c1ccccc1 (stereo not given) | > 12.2 | 4.06 (≈ 9.97 µM) | 0 | 100 | 0
> 11.5 | 5.4 (≈ 14.1 µM) | > 11.5 | CS(=O)(=O)N1CCCCC1C(=O)Nc1nc(-c2ccc(F)cc2)cs1 (stereo not given) | > 11.5 | 3.82 (≈ 9.95 µM) | 0 | 100 | 0
> 11.2 | 3.82 (≈ 10.2 µM) | > 11.2 | CCOC(=O)c1sc(NC(=O)C2CCCCN2S(C)(=O)=O)cc1C (stereo not given) | > 11.2 | 3.69 (≈ 9.86 µM) | 0 | 100 | 0
> 12.7 | > 12.7 | > 12.7 | CCOC(=O)c1sc(NC(=O)C2CCCN2S(C)(=O)=O)nc1-c1ccccc1 (stereo not given) | > 12.7 | > 12.7 | 0 | 100 | 0
> 11.9 | > 11.9 | > 11.9 | COc1ccc(-c2ccc(=O)n(CCCNC(=O)Cc3ccc(F)cc3)n2)cc1 | 11.3 (≈ 28.7 µM) | > 11.9 | 0 | 100 | 0
6.97 (≈ 16.9 µM) | 5.43 (≈ 13.1 µM) | > 12.4 | O=c1ccc(-c2ccc(F)cc2)nn1CCCNS(=O)(=O)/C=C/c1ccccc1 | 6.58 (≈ 15.9 µM) | > 12.4 | 0 | 100 | 0
> 12.3 | > 12.3 | 0.397 (≈ 0.972 µM) | O=C(Nc1ccc(SCC(=O)N2CCc3ccccc32)nn1)c1ccccc1F | > 12.3 | > 12.3 | 0 | 0 | 0
> 11.7 | > 11.7 | > 11.7 | O=C(CSc1ccc(NC(=O)c2cccs2)nn1)c1ccc(Cl)cc1 | 3.14 (≈ 8.05 µM) | > 11.7 | 0 | 100 | 0
> 13.2 | > 13.2 | 0.427 (≈ 0.971 µM) | O=C(NCCNC(=O)c1cccc(Cl)c1)c1ccc(NC(=O)c2ccc(F)cc2)cc1 | > 13.2 | > 13.2 | 0 | 0 | 0
> 10.2 | > 10.2 | > 10.2 | COc1ccc(C(=O)C2C(=O)N(c3ccccc3)N=C2C)c(OC)c1 (stereo not given) | > 10.2 | > 10.2 | 0 | 100 | 0
> 11.5 | > 11.5 | 0.371 (≈ 0.97 µM) | CCCCC1CCC(C(=O)NCCn2nc(-c3ccncc3)ccc2=O)CC1 (stereo not given) | 11 (≈ 28.7 µM) | 6.12 (≈ 16 µM) | 0 | 0 | 0
> 12.3 | > 12.3 | > 12.3 | O=c1ccc(-c2ccncc2)nn1CCNS(=O)(=O)c1ccc2c(c1)CCCC2 | > 12.3 | > 12.3 | 0 | 100 | 0
5.95 (≈ 13.6 µM) | 7.53 (≈ 17.2 µM) | > 13.2 | O=C(CC(c1ccccc1)c1ccccc1)NCCCn1nc(-c2ccncc2)ccc1=O | > 13.2 | 5.91 (≈ 13.5 µM) | 0 | 100 | 0
> 12.7 | > 12.7 | > 12.7 | O=c1ccc(-c2ccncc2)nn1CCCNS(=O)(=O)c1ccc2c(c1)CCCC2 | > 12.7 | 4.77 (≈ 11.2 µM) | 0 | 100 | 0
1.48 (≈ 3.56 µM) | > 12.5 | > 12.5 | Cc1ccnc(Nc2ccc(NCCNC(=O)c3cccc(C(F)(F)F)c3)nn2)c1 | 9.41 (≈ 22.6 µM) | > 12.5 | 0 | 100 | 0
